Source: PubChem
CAL PDZ FP-1: untagged CAL PDZ binding inhibitors, primary screen, biochemical, fluorescence polarization, HTS | Golgi-associated PDZ and coiled-coil motif-containing protein (Homo sapiens), Q9HD26 | purified CAL PDZ, TMR-peptide fluorescence polarization, 1 h | inhibition, % at 24.9 µM | hit rate 0.92% among 300,000 | AID 602252, 2012;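 active = mean inhibition of at least 30% with at least half of replicates also reaching 30%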
ARNT-TACC3 inh: disruptors of ARNT/TACC3 protein interaction, primary screen, biochemical, AlphaScreen, single concentration. Transforming acidic coiled-coil-containing protein 3 (Homo sapiens), Q9Y6A5. AID 623870, 2012. AlphaScreen His-ARNT PAS-B/GST-TACC3 binding, luminescence; TACC3 fragment carries E629A point mutation. hit rate 0.66% among 390,000. inhibition, % at 9.99 µM;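 active = mean inhibition of replicates at least 50% and at least half of replicates each reaching 50%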
CAL PDZ FP-2: CAL PDZ peptide-binding inhibitors, primary screen, biochemical, fluorescence polarization, Cer-tagged CAL PDZ, HTS. Golgi-associated PDZ and coiled-coil motif-containing protein (Homo sapiens), Q9HD26. purified CAL PDZ, TMR-peptide fluorescence polarization, 1 h. inhibition, % at 20 µM. hit rate 0.02% among 330,000. AID 504414, 2011;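 active = highest replicate inhibition of at least 40%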
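System: tagged CAL PDZ domain. Schedule: 1 h room-temperature incubation prior to read. Signal: fluorescence polarization (mP). Measure: percent inhibition from loss of millipolarization.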
Each line names hits and unclear results; the compound was inactive in the other large screens. Most compounds without a hit are left out; they make up all but 1.2% or so of the library.

COc1ccc(NC(=O)N(C)C[C@H]2OCc3ccccc3-c3c(n(C)c4ccccc34)C(=O)N([C@@H](C)CO)C[C@H]2C)cc1	none (no result: CAL PDZ FP-1, CAL PDZ FP-2)
CSc1nc2sc3c(c2c(=O)n1C)CCCC3	none
CCN(C(=O)CCCC(=O)N(CC)c1ccccc1)c1ccccc1	CAL PDZ FP-1 63
COc1ccc(S(=O)(=O)Nc2ccc3c(c2)C(=O)N([C@@H](C)CO)C[C@H](C)[C@H](CN(C)C(=O)Cc2ccccc2)OCCCC[C@@H](C)O3)cc1	none (no result: CAL PDZ FP-1, CAL PDZ FP-2)
CCCNC(=O)N1[C@@H]2CN(C(=O)CC)c3ccccc3[C@@H]2[C@@H]1CO	none (no result: CAL PDZ FP-1, CAL PDZ FP-2)
Cc1[nH]c(=O)[nH]c(=O)c1/C=C/C(=O)O	CAL PDZ FP-1 70
CN(C)c1ccc(Nc2nc(N)c3ccccc3n2)cc1	ARNT-TACC3 inh 50
C[C@@H]1CCCCO[C@H](CN(C)S(C)(=O)=O)[C@@H](C)CN([C@H](C)CO)C(=O)c2cc(NS(=O)(=O)c3ccccc3)ccc2O1	none (no result: CAL PDZ FP-1, CAL PDZ FP-2)
COc1cccc(-c2ccc([C@H]3[C@@H](CO)N(C(=O)c4ccccn4)[C@H]3C#N)cc2)c1	none (no result: CAL PDZ FP-1, CAL PDZ FP-2)
CC(C)NC(=O)Nc1ccc2c(c1)C(=O)N([C@H](C)CO)C[C@H](C)[C@@H](CN(C)S(=O)(=O)c1ccc(F)cc1)OCCCC[C@@H](C)O2	none (no result: CAL PDZ FP-1, CAL PDZ FP-2)
NC(=O)c1ccc(Nc2nnc(-c3ccc(O)cc3)c3ccccc23)cc1	none
O=C(O)c1c(-c2ccc(Cl)cc2)cn2ccccc12	CAL PDZ FP-1 100
CN(CC1CCCO1)S(=O)(=O)c1ccc(C(=O)Nc2ccccc2F)cc1 (stereo not drawn)	none
CCc1ccc(NC(=S)NCc2cccnc2)cc1	none
C[C@H]1CN([C@@H](C)CO)C(=O)Cc2cc(NC(=O)C3CC3)ccc2O[C@H]1CN(C)C(=O)Nc1ccc2c(c1)OCO2	none (no result: CAL PDZ FP-1, CAL PDZ FP-2)
COCCCOc1cc(NCc2ccccc2)c2ncn(C(C)C)c2c1	none
O=C1CSC(=S)N1/N=C/c1c(F)cccc1F	none
CCOc1ccc(OCCC(=O)OCC(=O)Nc2cc(S(=O)(=O)N3CCOCC3)ccc2OC)cc1	none
C[C@@H]1CN([C@H](C)CO)C(=O)c2cccc(NC(=O)c3ccncc3)c2O[C@H]1CN(C)S(=O)(=O)c1cccs1	none (no result: CAL PDZ FP-1, CAL PDZ FP-2)
C[C@H](CO)N1C[C@H](C)[C@@H](CN(C)C(=O)Nc2ccc(C(F)(F)F)cc2)Oc2ccc(NC(=O)C3CCCCC3)cc2CC1=O	none (no result: CAL PDZ FP-1, CAL PDZ FP-2)
CN(C)c1ccc2c(O)cc(=O)n(C)c2c1	none (no result: CAL PDZ FP-2)
O=C(NCCc1ccccc1)C(=O)NC1CCCCC1	none
C[C@@H]1CN([C@H](C)CO)C(=O)Cc2cc(NS(=O)(=O)c3ccc(F)cc3)ccc2O[C@H]1CN(C)C(=O)Nc1cccc2ccccc12	none (no result: CAL PDZ FP-1, CAL PDZ FP-2)
C[C@H](CO)N1C[C@H](C)[C@H](CN(C)Cc2ccc(C(=O)O)cc2)OCCCC[C@H](C)Oc2ccc(NS(=O)(=O)c3ccccc3)cc2C1=O	none (no result: CAL PDZ FP-1, CAL PDZ FP-2)
COc1ccc(NC(=O)Nc2ccc3c(c2)CC(=O)N([C@@H](C)CO)C[C@@H](C)[C@@H](CN(C)C)O3)cc1	none (no result: CAL PDZ FP-1, CAL PDZ FP-2)
O=C(CNC(=O)c1ccccc1)N/N=C/c1cc(Br)ccc1O	none
O=C(Nc1cccc2ccccc12)c1ccccc1	none
Cc1ccc(NC(=O)CN(C)C(=O)CN2C(=O)NC(C)(c3ccccc3)C2=O)cc1 (stereo not drawn)	none
O=C(Nc1ccc(N2CCOCC2)c(Cl)c1)c1ncn[nH]1	ARNT-TACC3 inh 58
Cc1ccc2c(c1)N(CC(=O)Nc1ccccc1F)C(=O)CO2	CAL PDZ FP-1 56
C[C@@H]1CCCCO[C@@H](CN(C)C(=O)Nc2ccccc2)[C@H](C)CN([C@H](C)CO)C(=O)c2cc(NC(=O)Nc3ccccc3)ccc2O1	none (no result: CAL PDZ FP-1, CAL PDZ FP-2)
CC1CCCCC1NS(=O)(=O)CCNC(=O)c1ccccc1 (stereo not drawn)	CAL PDZ FP-1 35
CO[C@@H]1CN(C)C(=O)c2ccc(NC(=O)c3ccccc3)cc2OC[C@@H](C)N(CC2CC2)C[C@@H]1C	none (no result: CAL PDZ FP-1, CAL PDZ FP-2)
CO[C@@H]1CN(C)C(=O)c2cc(NC(=O)C3CC3)ccc2OC[C@@H](C)N(Cc2ccccc2C(=O)O)C[C@H]1C	none (no result: CAL PDZ FP-1, CAL PDZ FP-2)
O=C(C[C@H]1C[C@H]2c3cc(NC(=O)C4CCOCC4)ccc3O[C@H]2[C@H](CO)O1)NCc1ccc(Cl)cc1	none (no result: CAL PDZ FP-1, CAL PDZ FP-2)
O=C(Nc1ccc(C(F)(F)F)cc1)N[C@@H]1CC[C@@H](CCn2cc(C3(O)CCCC3)nn2)O[C@@H]1CO	none (no result: CAL PDZ FP-1, CAL PDZ FP-2)
O=C(OCc1ccccc1)N1CCC2CC1c1cc(-c3ccccc3)ccc12 (stereo not drawn)	CAL PDZ FP-1 52.6
Nc1nc(Nc2ccccc2)nc2ccccc12	none
COc1ccc(CNC(=O)C[C@H]2C[C@@H]3c4cc(NC(=O)CN(C)C)ccc4O[C@@H]3[C@H](CO)O2)cc1	none (no result: CAL PDZ FP-1, CAL PDZ FP-2)
Nc1cccc2cc(S(=O)(=O)O)ccc12	none
C[C@H](NC(=O)C[C@H]1C[C@@H]2c3cc(NC(=O)C4CCOCC4)ccc3O[C@@H]2[C@H](CO)O1)c1ccccc1	none (no result: CAL PDZ FP-1, CAL PDZ FP-2)
O=C(O)COc1ccccc1/C=N/NC(=O)CSc1nnc(SCc2ccc(Cl)cc2)s1	none
Cc1c(N=Nc2ccc(O)cc2)c(=O)n(-c2ccccc2)n1C	none
O=C([C@H]1[C@H](CO)[C@H]2Cn3c(cccc3=O)[C@H]2N1CCC(F)(F)F)N1CCCCC1	ARNT-TACC3 inh active (no result: CAL PDZ FP-1, CAL PDZ FP-2)
Cc1cc(SCc2ccc(Cl)cc2)nc(=O)[nH]1	none
COc1cc(/C=N/Nc2ccc(Cl)c(C(=O)O)c2)ccc1OC(=O)c1ccccc1F	CAL PDZ FP-1 42
Oc1cc(Nc2ccccc2)cc2cccnc12	ARNT-TACC3 inh 66
O=C(NCCc1ccccc1)C1CCC(CNS(=O)(=O)c2ccc(F)cc2)CC1 (stereo not drawn)	CAL PDZ FP-1 40.6
Fc1ccc(C(CCNCc2cccs2)c2ccco2)cc1 (stereo not drawn)	CAL PDZ FP-1 56
COc1cc(/C=N/N2C(=O)CSC2=S)cc(Br)c1O	CAL PDZ FP-1 53.3
O=C([C@H]1N[C@H]2c3ccc(-c4ccc(F)cc4)c(=O)n3C[C@H]2[C@@H]1CO)N1CCOCC1	none (no result: CAL PDZ FP-1, CAL PDZ FP-2)
COc1cc2c(C#N)c(N3CCCCC3)nc(N)c2c(N)n1	none (no result: ARNT-TACC3 inh)
CCN(CC(=O)Nc1c(F)cccc1F)C(=O)CSCC(=O)Nc1cccc(C)c1	CAL PDZ FP-1 77.8
O=[N+]([O-])c1cnccc1Nc1ccc(Cl)cc1	CAL PDZ FP-1 74.6
CCC(=O)N1[C@@H]2c3ccc(-c4ccncc4)c(=O)n3C[C@H]1[C@H](CO)[C@H]2C(=O)NC1Cc2ccccc2C1	none (no result: CAL PDZ FP-1, CAL PDZ FP-2)
CCOC(=O)c1[nH]ncc1[C@@H]1C[C@H]2CN(Cc3cccc(Cl)c3)C(=O)[C@]23CCCN13	CAL PDZ FP-1 46
CCOc1cc2c(C#N)c(N3CCNCC3)nc(N)c2c(N)n1	CAL PDZ FP-1 70
O=C(NC1CCCC1)C(c1ccccn1)N(Cc1ccc(F)cc1)C(=O)c1csnn1 (stereo not drawn)	CAL PDZ FP-1 51
COc1ccc(C(=O)N2CCC(C(=O)c3ccc(F)cc3)CC2)cc1	none
C[C@H](CO)N1C[C@H](C)[C@@H](CN(C)S(=O)(=O)c2cccs2)Oc2ncc(/C=C/c3ccccc3)cc2C1=O	none (no result: CAL PDZ FP-1, CAL PDZ FP-2)
Nn1cnnc1N/N=C/c1cc(Br)cc(Br)c1O	ARNT-TACC3 inh 48.9
COCC(=O)N1CCC(Oc2ccc(C(=O)NCc3cnc(C)cn3)cc2)CC1	CAL PDZ FP-1 57
